These results are taken from PMC4433875 (European journal of medicinal chemistry, 2015).

For orientation: IC50 means the midpoint of a concentration-inhibition curve.

In experiment [1] the test system is most tested cancer cell lines. The conditions noted are these: read-out: IC50 values for most tested cancer cell lines; original IBR2; cited from earlier work.
The subject of experiment [2] is triple-negative human breast cancer cell line MDA-MB-468. Nature of the experiment: XTT cell killing assay, MDA-MB-468. The experiment is classed as cell-based. As to conditions: growth inhibition. In short, it runs like this:
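MDA-MB-468 cells were grown in low-glucose DMEM with 10% FBS and 1% penicillin-streptomycin and plated one day before dosing. They received a four-day drug treatment, with the XTT proliferation kit read on day 6 after drug addition. Triplicate sets were compiled to give dose-dependent cytotoxicity.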
For orientation: Tetrazolium assays rely on reduction of a dye to a coloured formazan, in cell work by metabolically active cells.

The subject of experiment [3] is panel of cancer cell lines. As to the kind of experiment: XTT assay, panel of cancer cell lines. The experiment is classed as cell-based, human.
Another experiment concerns the target T1, RAD51 (Homo sapiens, UniProt Q06609).
T1 sequence (Q06609 1-339): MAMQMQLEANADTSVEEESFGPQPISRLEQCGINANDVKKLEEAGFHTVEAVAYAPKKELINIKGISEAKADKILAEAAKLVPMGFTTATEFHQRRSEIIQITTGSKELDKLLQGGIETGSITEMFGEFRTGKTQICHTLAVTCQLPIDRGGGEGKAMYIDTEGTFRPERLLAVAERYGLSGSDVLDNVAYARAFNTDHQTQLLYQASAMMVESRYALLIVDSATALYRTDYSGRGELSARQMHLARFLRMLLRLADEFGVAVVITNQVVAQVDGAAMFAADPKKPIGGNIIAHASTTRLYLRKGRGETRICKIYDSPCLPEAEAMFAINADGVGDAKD
As to the kind of experiment: Multimer formation assay. The experiment is classed as biochemical. The conditions noted are these: RAD51:IBR120 1:10 molar ratio, vs DMSO. In a few lines: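 RAD51 (3.2 µg) was incubated with test compound (1:10 molar ratio) for 15 min at 37°C. Buffer was added (50mM triethanolamine-HCl pH7.5, 0.5mM Mg(OAc)2, 1mM DTT, 2mM ATP, 100 µg/ml BSA) and incubation continued 15 min. The mixture was run on a Superdex 200 gel filtration column equilibrated in the same buffer. Fractions were dot-blotted on PVDF and probed with anti-RAD51 mAb 14B4.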

Experiment [4] relates to HeLa cells stably expressing DR-GFP. Nature of the experiment: I-SceI inducible gene conversion. In kind it is cell-based, human. As to conditions: 10 or 20 µM, 24 hours, flow cytometry. In a few lines:
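HeLa cells carrying stably integrated DR-GFP, selected with 2 µg/mL puromycin, were transfected with the I-SceI expression vector pCBASce for 24 h to induce DSBs. Cells were then exposed to DMSO or 10 or 20 µM test compound for another 24 h, trypsinized and analysed by flow cytometry for the percentage of GFP-positive cells. Three independent experiments, means±SD.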
(In general: In flow cytometry, cells or beads pass a laser one at a time.)

Consider `O=S(=O)(Cc1ccccc1)N1C=Cc2ccccc2C1c1c[nH]c2ccccc12` (centres unmarked) [IBR2], for which the IC50 in experiment [1] is 12 to 20 µM.

Consider `O=S(=O)(Cc1ccccc1)N1CC=Cc2ccccc2[C@@H]1c1c[nH]c2ccccc12` [IBR115], for which the “change of activity on increasing the central ring size from six to seven” value in experiment [2] is on record as “minimal change of activity”.

In the case of `O=S(=O)(Cc1ccccc1)N1CC=Cc2ccccc2[C@H]1c1c[nH]c2ccccc12` [IBR116], in experiment [2], the “change of activity on increasing the central ring size from six to seven” value is “almost complete loss of function”.

As to `O=S(=O)(Cc1ccccc1)N1CCc2ccccc2[C@@H]1c1n[nH]c2ccccc12` [IBR117, (R)-1-(1H-Indazol-3-yl)-2-phenylmethanesulfonyl-1,2,3,4-tetrahydro-isoquinoline], the “fold increase in activity compared to parental compound IBR2” value in experiment [2] is on record as 1.6~2.4 fold.

On to `O=S(=O)(Cc1ccccc1)N1Cc2ccccc2[C@@H]1c1c[nH]c2ccccc12` [IBR120, (R)-3-(2-(benzylsulfonyl)isoindolin-1-yl)-1H-indole], for which the IC50 in experiment [3] (Homo sapiens, read-out: IC50 values in most tested cancer cell lines) was in the range of 3 to 5 µM. The “difference between the IC50 values in normal and cancer cells” value in experiment [3] (normal MCF10A vs cancer cell lines) was “Approximately 10 fold”. Also, on RAD51, the “RAD51 multimerization (gel filtration elution profile)” value is “can inhibit RAD51 multimerization”. For the same compound, in experiment [4], the “HR frequency (GFP positive population)” value was “significantly reduced”.
